Results published in ChEMBL document CHEMBL4196175, “First SAR Study for Overriding NRAS Mutant Driven Acute Myeloid Leukemia” (J Med Chem, 2018).
Calls of active or inactive are those of the source. The calls are words filed in the database; no cut-off is given here.

Assays:
Activated CDC42 kinase 1 = Activated CDC42 kinase 1 (Homo sapiens, UniProt Q07912); assay: Inhibition of ACK1 (unknown origin) by radiometric biochemical kinase assay
[1] = target: T1, Mitogen-activated protein kinase kinase kinase kinase 2 (Homo sapiens, UniProt Q12851); assay: Inhibition of GCK (unknown origin) by radiometric biochemical kinase assay
T1 sequence (Q12851 whole entry): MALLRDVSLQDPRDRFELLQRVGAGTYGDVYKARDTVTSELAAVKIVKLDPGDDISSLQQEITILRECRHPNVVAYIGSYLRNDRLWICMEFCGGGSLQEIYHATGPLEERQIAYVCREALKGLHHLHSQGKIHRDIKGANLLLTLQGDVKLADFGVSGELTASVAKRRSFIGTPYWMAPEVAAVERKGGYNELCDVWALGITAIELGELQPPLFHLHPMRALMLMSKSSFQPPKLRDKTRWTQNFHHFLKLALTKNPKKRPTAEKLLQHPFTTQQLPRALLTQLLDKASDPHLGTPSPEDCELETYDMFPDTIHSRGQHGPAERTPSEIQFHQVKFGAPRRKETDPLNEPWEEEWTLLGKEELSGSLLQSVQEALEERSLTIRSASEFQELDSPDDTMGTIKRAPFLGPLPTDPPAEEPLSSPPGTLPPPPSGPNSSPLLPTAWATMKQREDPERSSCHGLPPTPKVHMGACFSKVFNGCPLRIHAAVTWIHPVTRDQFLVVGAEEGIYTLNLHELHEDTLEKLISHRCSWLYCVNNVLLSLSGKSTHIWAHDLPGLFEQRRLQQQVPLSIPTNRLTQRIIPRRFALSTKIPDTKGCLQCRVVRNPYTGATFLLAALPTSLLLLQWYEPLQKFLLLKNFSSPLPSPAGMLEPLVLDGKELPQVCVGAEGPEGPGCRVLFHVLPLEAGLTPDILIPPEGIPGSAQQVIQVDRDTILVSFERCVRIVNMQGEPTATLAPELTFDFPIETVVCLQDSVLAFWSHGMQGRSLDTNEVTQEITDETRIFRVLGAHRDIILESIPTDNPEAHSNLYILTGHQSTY

Mus musculus = species on record: Mus musculus; assay: Inhibition of ACK1/GCK in mouse BA/F3 cells assessed as reduction in NRAS-G12D mutant-mediated cell proliferation after 72 hrs by celltiter-glo assay; assay type: cell-based
[2] = Growth inhibition of parental mouse BA/F3 cells after 72 hrs by celltiter-glo assay; assay type: cell-based, BaF3
[3] = Growth inhibition of parental human U937 cells after 72 hrs by celltiter-glo assay; assay type: cell-based, U-937
OCI-AML-3 [4] = assay: Growth inhibition of ACK1/GCK knockdown human OCI-AML3 cells harboring NRAS-Q61L mutant at 0.2 uM after 72 hrs by celltiter-glo assay; assay type: functional, cell-based
OCI-AML-3 [5] = assay: Growth inhibition of human OCI-AML3 cells harboring NRAS-Q61L mutant after 72 hrs by celltiter-glo assay; assay type: functional; details: OCI-AML-3, 72 h
[6] = Metabolic stability in rat liver microsomes assessed as compound remaining at 1 uM after 30 mins; assay type: ADME, microsome; details: read-out: Stability
CYP1A2 = target: T2, CYP1A2 (Homo sapiens, UniProt P05177); assay: Inhibition of CYP1A2 (unknown origin) assessed as activity remaining at 10 uM relative to control; assay type: ADME; details: read-out: Activity
T2 sequence (P05177 whole entry): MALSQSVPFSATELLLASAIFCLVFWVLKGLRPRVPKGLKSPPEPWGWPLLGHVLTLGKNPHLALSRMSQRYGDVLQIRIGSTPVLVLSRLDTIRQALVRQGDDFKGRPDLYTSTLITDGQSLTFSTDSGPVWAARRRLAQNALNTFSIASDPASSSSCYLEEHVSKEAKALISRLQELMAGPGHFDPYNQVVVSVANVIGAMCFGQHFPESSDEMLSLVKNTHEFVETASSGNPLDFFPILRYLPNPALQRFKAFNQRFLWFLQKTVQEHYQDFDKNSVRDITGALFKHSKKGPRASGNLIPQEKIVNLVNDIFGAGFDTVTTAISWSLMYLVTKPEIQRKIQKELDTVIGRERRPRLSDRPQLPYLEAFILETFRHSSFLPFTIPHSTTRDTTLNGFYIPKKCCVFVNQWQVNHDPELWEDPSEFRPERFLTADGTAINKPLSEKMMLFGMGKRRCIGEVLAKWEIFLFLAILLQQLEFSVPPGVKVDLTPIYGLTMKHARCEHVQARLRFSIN

OCI-AML-3 [7] = assay: Growth inhibition of ACK1/GCK knockdown human OCI-AML3 cells harboring NRAS-Q61L mutant at 0.05 uM after 72 hrs by celltiter-glo assay; assay type: functional, cell-based
[8] = Metabolic stability in mouse liver microsomes assessed as compound remaining at 1 uM after 30 mins; assay type: ADME, microsome; details: read-out: Stability
[9] = Metabolic stability in human liver microsomes assessed as compound remaining at 1 uM after 30 mins; assay type: ADME, microsome; details: read-out: Stability
CYP2C9 = CYP2C9 (Homo sapiens, UniProt P11712); assay: Inhibition of CYP2C9 (unknown origin) assessed as activity remaining at 10 uM relative to control; assay type: ADME; details: read-out: Activity
CYP2D6 = CYP2D6 (Homo sapiens, UniProt P10635); assay: Inhibition of CYP2D6 (unknown origin) assessed as activity remaining at 10 uM relative to control; assay type: ADME; details: read-out: Activity
[10] = Metabolic stability in dog liver microsomes assessed as compound remaining at 1 uM after 30 mins; assay type: ADME, Canis lupus familiaris, microsome; details: read-out: Stability
CYP3A4 = CYP3A4 (Homo sapiens, UniProt P08684); assay: Inhibition of CYP3A4 (unknown origin) assessed as activity remaining at 10 uM relative to control; assay type: ADME; details: read-out: Activity
OCI-AML-3 [11] = assay: Growth inhibition of ACK1/GCK knockdown human OCI-AML3 cells harboring NRAS-Q61L mutant at 0.5 uM after 72 hrs by celltiter-glo assay; assay type: functional, cell-based
[12] = Selectivity index, ratio of GI50 for parental human U937 cells to GI50 for human OCI-AML3 cells harboring NRAS-Q61L mutant
Method in brief: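 Human AML lines OCI-AML3 (NRAS mutant) and U937 (NRAS wild-type) were exposed to inhibitors for 72 h. GI50 is the concentration giving half-maximal growth inhibition, averaged with SD (n = 3, duplicate). The index is the U937 GI50 divided by the OCI-AML3 GI50.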

Chain of CYP2D6 (P10635 whole entry): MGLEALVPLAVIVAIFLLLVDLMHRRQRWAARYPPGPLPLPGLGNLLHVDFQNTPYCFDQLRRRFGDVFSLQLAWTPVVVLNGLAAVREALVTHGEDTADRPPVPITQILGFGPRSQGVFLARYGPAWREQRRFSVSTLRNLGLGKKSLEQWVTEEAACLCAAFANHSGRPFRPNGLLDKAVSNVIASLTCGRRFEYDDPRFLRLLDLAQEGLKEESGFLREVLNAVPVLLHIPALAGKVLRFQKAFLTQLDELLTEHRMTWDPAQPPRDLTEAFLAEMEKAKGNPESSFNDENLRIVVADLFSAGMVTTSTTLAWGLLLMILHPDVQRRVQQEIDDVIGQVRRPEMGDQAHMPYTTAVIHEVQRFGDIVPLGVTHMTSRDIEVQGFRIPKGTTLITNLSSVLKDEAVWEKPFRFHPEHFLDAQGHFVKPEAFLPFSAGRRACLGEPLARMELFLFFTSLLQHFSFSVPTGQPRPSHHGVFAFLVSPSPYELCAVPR
Chain of Activated CDC42 kinase 1 (Q07912 whole entry): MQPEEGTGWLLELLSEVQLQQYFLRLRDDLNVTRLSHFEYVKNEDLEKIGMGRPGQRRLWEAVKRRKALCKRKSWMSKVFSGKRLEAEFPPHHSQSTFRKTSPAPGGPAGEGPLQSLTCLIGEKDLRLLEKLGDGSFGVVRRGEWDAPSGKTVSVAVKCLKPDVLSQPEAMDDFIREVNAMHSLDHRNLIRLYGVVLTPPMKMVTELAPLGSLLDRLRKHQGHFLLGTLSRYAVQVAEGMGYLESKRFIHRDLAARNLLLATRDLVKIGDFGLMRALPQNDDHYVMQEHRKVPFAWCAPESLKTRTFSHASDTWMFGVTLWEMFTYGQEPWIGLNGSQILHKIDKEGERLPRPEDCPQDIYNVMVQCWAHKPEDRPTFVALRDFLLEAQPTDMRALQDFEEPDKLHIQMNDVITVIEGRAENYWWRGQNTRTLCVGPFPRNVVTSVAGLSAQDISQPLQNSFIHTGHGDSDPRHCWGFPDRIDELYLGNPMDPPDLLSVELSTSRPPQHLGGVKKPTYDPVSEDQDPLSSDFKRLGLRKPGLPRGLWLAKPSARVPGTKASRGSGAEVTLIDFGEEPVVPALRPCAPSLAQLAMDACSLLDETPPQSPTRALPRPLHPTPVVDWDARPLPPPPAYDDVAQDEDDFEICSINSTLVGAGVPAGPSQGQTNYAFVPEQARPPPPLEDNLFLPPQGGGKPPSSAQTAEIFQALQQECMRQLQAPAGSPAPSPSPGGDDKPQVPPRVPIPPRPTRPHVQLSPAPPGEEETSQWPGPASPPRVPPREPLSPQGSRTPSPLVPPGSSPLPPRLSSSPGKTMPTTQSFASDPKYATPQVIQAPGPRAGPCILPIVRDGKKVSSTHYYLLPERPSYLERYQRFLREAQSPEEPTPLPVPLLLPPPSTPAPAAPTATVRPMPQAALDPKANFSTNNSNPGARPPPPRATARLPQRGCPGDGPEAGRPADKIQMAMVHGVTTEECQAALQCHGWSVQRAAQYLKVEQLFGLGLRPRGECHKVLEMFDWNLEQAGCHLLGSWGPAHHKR
Chain of CYP2C9 (P11712 whole entry): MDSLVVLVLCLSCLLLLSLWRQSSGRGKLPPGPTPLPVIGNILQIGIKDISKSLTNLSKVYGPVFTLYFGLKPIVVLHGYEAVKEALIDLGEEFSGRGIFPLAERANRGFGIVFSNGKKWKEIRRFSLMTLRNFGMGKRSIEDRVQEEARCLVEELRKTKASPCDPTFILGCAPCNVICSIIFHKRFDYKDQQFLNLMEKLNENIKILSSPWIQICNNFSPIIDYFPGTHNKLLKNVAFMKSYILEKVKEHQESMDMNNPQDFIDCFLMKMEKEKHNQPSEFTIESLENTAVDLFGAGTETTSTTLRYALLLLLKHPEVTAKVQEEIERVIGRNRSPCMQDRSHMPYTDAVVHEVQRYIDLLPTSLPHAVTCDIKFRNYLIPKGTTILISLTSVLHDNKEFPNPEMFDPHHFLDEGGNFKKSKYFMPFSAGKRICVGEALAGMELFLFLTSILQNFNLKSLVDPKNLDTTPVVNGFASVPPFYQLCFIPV
Chain of CYP3A4 (P08684 whole entry): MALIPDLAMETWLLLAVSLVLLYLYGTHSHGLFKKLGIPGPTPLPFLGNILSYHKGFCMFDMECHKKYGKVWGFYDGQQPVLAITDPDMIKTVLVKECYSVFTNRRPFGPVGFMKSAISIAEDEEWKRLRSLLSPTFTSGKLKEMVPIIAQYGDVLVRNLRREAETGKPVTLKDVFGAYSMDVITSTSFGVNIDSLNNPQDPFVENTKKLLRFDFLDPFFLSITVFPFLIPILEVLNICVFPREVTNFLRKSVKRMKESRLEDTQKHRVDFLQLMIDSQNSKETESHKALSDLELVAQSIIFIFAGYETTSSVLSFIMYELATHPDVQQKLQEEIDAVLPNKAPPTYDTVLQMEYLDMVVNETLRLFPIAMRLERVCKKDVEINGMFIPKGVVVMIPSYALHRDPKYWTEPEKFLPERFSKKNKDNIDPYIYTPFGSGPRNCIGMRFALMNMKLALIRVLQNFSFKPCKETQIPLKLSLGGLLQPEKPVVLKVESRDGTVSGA

SMILES	IC50 (Activated CDC42 kinase 1)	IC50 [1]	GI50 (Mus musculus)	GI50 at 72 h [2]	GI50 at 72 h [3]	growth inhibition (GI) (OCI-AML-3 [4])	GI50 (OCI-AML-3 [5])	remaining at 0.5 h, 1 µM [6]	activity at 10 µM (CYP1A2)	growth inhibition (GI) (OCI-AML-3 [7])	remaining at 0.5 h, 1 µM [8]	remaining at 0.5 h, 1 µM [9]	activity at 10 µM (CYP2C9)	activity at 10 µM (CYP2D6)	remaining at 0.5 h, 1 µM [10]	activity at 10 µM (CYP3A4)	growth inhibition (GI) (OCI-AML-3 [11])	RatioGI50 [12]
CC(=O)N1CCN(c2ccc(Nc3ncc4c(n3)N(C)C(=O)N(c3cc(NC(=O)c5ccc(CN6CCC(N(C)C)C6)c(C(F)(F)F)c5)ccc3C)C4)cn2)CC1 (stereo not given)	25 nM	16 nM	41 nM	187 nM	–	–	–	–	–	–	–	–	–	–	–	–	–	–
Cc1ccc(Nc2ncc3c(n2)N(C)C(=O)N(c2cc(NC(=O)c4ccc(N5CCN(C)CC5)c(C(F)(F)F)c4)ccc2C)C3)cn1	28 nM	10 nM	341 nM	685 nM	–	–	–	–	–	–	–	–	–	–	–	–	–	–
Cc1ccc(Nc2ncc3c(n2)N(C)C(=O)N(c2cc(NC(=O)c4cc(N5CCOCC5)cc(C(F)(F)F)c4)ccc2C)C3)cn1	26 nM	45 nM	284 nM	1650 nM	2800 nM	Active	260 nM	–	–	–	–	–	–	–	–	–	–	–
Cc1ccc(NC(=O)c2cccc(C(F)(F)F)c2)cc1N1Cc2cnc(NC3CCCCC3)nc2N(C)C1=O	60 nM	925 nM	2450 nM	5220 nM	–	–	–	–	–	–	–	–	–	–	–	–	–	–
Cc1cc(Nc2ncc3c(n2)N(C)C(=O)N(c2cc(NC(=O)c4ccc(CN5CCC(N(C)C)C5)c(C(F)(F)F)c4)ccc2C)C3)n(C)n1 (stereo not given)	11 nM	17 nM	123 nM	509 nM	–	–	–	–	–	–	–	–	–	–	–	–	–	–
Cc1ccc(NC(=O)c2cccc(C(F)(F)F)c2)cc1N1Cc2cnc(Nc3cnn(C)c3)nc2N(C)C1=O	20 nM	6 nM	100 nM	352 nM	1120 nM	–	42 nM	98.4%	88%	Active	73.3%	78.8%	42.9%	78.8%	71.3%	> 100%	–	–
Cc1ccc(Nc2ncc3c(n2)N(C)C(=O)N(c2cc(NC(=O)c4ccc(CN5CCN(C)CC5)c(C(F)(F)F)c4)ccc2C)C3)cn1	26 nM	5 nM	316 nM	818 nM	–	–	–	–	–	–	–	–	–	–	–	–	–	–
Cc1ccc(Nc2ncc3c(n2)N(C)C(=O)N(c2cc(NC(=O)c4ccc(C)c(C(F)(F)F)c4)ccc2C)C3)cn1	20 nM	39 nM	387 nM	870 nM	19400 nM	–	394 nM	–	–	–	–	–	–	–	–	–	Active	–
Cc1ccc(Nc2ncc3c(n2)N(C)C(=O)N(c2cc(NC(=O)c4cc(-n5cnc(C)c5)cc(C(F)(F)F)c4)ccc2C)C3)cn1	53 nM	27 nM	238 nM	> 5000 nM	–	–	–	–	–	–	–	–	–	–	–	–	–	–
CCN1CCN(c2ccc(Nc3ncc4c(n3)N(C)C(=O)N(c3cc(NC(=O)c5cccc(C(F)(F)F)c5)ccc3C)C4)cc2)CC1	20 nM	8 nM	83 nM	559 nM	839 nM	–	40 nM	19.7%	92.1%	Active	20.9%	46.7%	34.3%	79.8%	21.3%	> 100%	–	–
Cc1ccc(Nc2ncc3c(n2)N(C)C(=O)N(c2cc(NC(=O)c4ccc(-n5cccc5)c(C(F)(F)F)c4)ccc2C)C3)cn1	10 nM	24 nM	69 nM	317 nM	> 25000 nM	Active	267 nM	–	–	–	–	–	–	–	–	–	–	100
Cc1ccc(Nc2ncc3c(n2)N(C)C(=O)N(c2cc(NC(=O)c4ccccc4)ccc2C)C3)cn1	21 nM	1080 nM	1470 nM	2700 nM	–	–	–	–	–	–	–	–	–	–	–	–	–	–
Cc1ccc(NC(=O)c2cccc(C(F)(F)F)c2)cc1N1Cc2cnc(Nc3ccccc3)nc2N(C)C1=O	37 nM	47 nM	380 nM	1790 nM	–	–	–	–	–	–	–	–	–	–	–	–	–	–
Cc1ccc(Nc2ncc3c(n2)N(C)C(=O)N(c2cc(NC(=O)c4cc(N5CCC(O)CC5)cc(C(F)(F)F)c4)ccc2C)C3)cn1	40 nM	72 nM	118 nM	671 nM	2180 nM	Active	143 nM	–	–	–	–	–	–	–	–	–	–	–
CCN1CCN(c2ccc(Nc3ncc4c(n3)N(C)C(=O)N(c3cc(NC(=O)c5cccc(C(F)(F)F)c5)ccc3C)C4)cn2)CC1	28 nM	7 nM	71 nM	264 nM	1410 nM	–	30 nM	19.2%	89.7%	Active	21.2%	29.8%	23%	68%	21.4%	> 100%	–	–
Cc1ccc(NC(=O)c2cccc(C(F)(F)F)c2)cc1N1Cc2cnc(NC3CC3)nc2N(C)C1=O	35 nM	42 nM	547 nM	5060 nM	–	–	–	–	–	–	–	–	–	–	–	–	–	–
Cc1ccc(NC(=O)c2ccc(CN3CCC(N(C)C)C3)c(C(F)(F)F)c2)cc1N1Cc2cnc(Nc3cnn(C)c3)nc2N(C)C1=O (stereo not given)	25 nM	8 nM	68 nM	414 nM	–	–	–	–	–	–	–	–	–	–	–	–	–	–
Cc1ccc(NC(=O)c2cccc(C(F)(F)F)c2)cc1N1Cc2cnc(NCCO)nc2N(C)C1=O	21 nM	33 nM	290 nM	3290 nM	8530 nM	–	367 nM	–	–	–	–	–	–	–	–	–	Active	–
CCN1CCN(C(=O)c2ccc(Nc3ncc4c(n3)N(C)C(=O)N(c3cc(NC(=O)c5ccc(CN6CCC(N(C)C)C6)c(C(F)(F)F)c5)ccc3C)C4)cn2)CC1 (stereo not given)	21 nM	14 nM	94 nM	704 nM	–	–	–	–	–	–	–	–	–	–	–	–	–	–
